Data published in the EternaBench riboswitch data.

Tested on: MS2 coat protein
Experiment: apparent Kd, MS2 coat protein; higher = weaker binding; RNA-MaP array
In short: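 Apparent Kd was taken as the median of binding curves fitted cluster by cluster. The designed RNAs were made by transcription of sequenced DNA templates on an Illumina sequencing chip and exposed to fluorescently labeled MS2 coat protein (1.5 nM to 3 μM) at room temperature, with or without input ligand, for 0.8–1.5 h at the lowest and 10–20 min at the highest concentrations. Any design measured on fewer than 10 clusters was left out.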

[1] = designed as: ON switch for flavin mononucleotide, no ligand
[2] = ligand present: flavin mononucleotide, designed as: ON switch for flavin mononucleotide
[3] = designed as: OFF switch for flavin mononucleotide, no ligand
[4] = ligand present: flavin mononucleotide, designed as: OFF switch for flavin mononucleotide
[5] = designed as: OFF switch for theophylline, no ligand
[6] = ligand present: theophylline, designed as: OFF switch for theophylline
[7] = designed as: OFF switch for tryptophan, no ligand
[8] = ligand present: tryptophan, designed as: OFF switch for tryptophan

Sequence | apparent Kd [3] [nM] | apparent Kd [4] [nM] | also measured
CUGCAGACCCAGAAGGUUCACAUGAGGAUCACCCAUGUGCCUAUCAAUAAGUAAGGUAAAGGCUGAAAGGAUAUGGGUAAAGGA | – | – | apparent Kd [1]: 10.7 nM; apparent Kd [2]: 8.47 nM
GCAAUUCUUGAGAAGGUCGUAGUGCGCAGACCAAAAGCACAUGAGGAUCACCCAUGUGAUCAAACGAAGGAUAUCACAGUAGAA | 51.9 | 49.3 | –
GCCAAAAUACCCGAUACCAGUAUUAAUAGCACAACCUCACACAUGAGGAUCACCCAUGUAUACCCUUGGCAGCGGCCUAACAUAA | – | – | apparent Kd [5]: 36.9 nM; apparent Kd [6]: 102 nM
ACCUAUACUCCAGGAUAUCAAGACCGAUGACAUGAGGAUCACCCAUGUCAAUCAAAACCAUGACGUGAGAAGGGGAGGCUCGUC | – | – | apparent Kd [1]: 6.5 nM; apparent Kd [2]: 6.05 nM
GCUAUAUUUGAGAAGGGAGGAUGCUUCACAGAGCUUAGACCAGACAUGAGGAUCACCCAUGUGCCUCAGGAUAUCAAUAUCGAU | – | – | apparent Kd [1]: 27.3 nM; apparent Kd [2]: 8.5 nM
ACGUUCGCGGUAUCCAACCGGUUGUACAAACGAGGACCGGUACGGCCGCCACUCGUGAUUGUACAUGAGGAUCACCCAUGUGGCA | – | – | apparent Kd [7]: 17.6 nM; apparent Kd [8]: 17.2 nM
UUUCAAGUAUCGGCCGCCACUCUAGUUGGUUGUUCAAUCCGAUUACAUGAGGAUCACCCAUGUCUGAGGACCGGGAUAAAGUAAU | – | – | apparent Kd (designed as: ON switch for tryptophan, no ligand): 26.1 nM; apparent Kd (ligand present: tryptophan, designed as: ON switch for tryptophan): 31.8 nM
GCCCUGUGACUAGGAUAUGCCGGGAAACACAUCGCAGAAGGAGUCCACUCAUGUCGACAUGAGGAUCACCCAUGUACCAGGGUU | 40.6 | 29.9 | –
CGGUGACAUGAGGAUCACCCAUGUAAGGAUAUACCGGUUGAAGAUAAUAGCGACGGCGGAAGAAGGUACCUACA | 32 | 25.9 | –
ACAACUGCAGGAUAUACGAGGGCCGAGGUAUCCGUCCUCGGACAUGAGGAUCACCCAUGUAGAAGGGCAACGAU | 20.9 | 24.1 | –
UGAUGUAACAGAGGAUAUCACUCAAAUGCGGGCAUGUCGCACAUGUACAUGAGGAUCACCCAUGUUGAGAAGGCUGUGGUGCAA | – | – | apparent Kd [1]: 145 nM; apparent Kd [2]: 47.5 nM
GAUUAAAAGAUAGGAUAUUUUGAAAUCGUCACAUGAGGAUCACCCAUGUAUGGCCUGGGCAAUCAAAAGAAGGAUCUUUCUGAU | 11.2 | 6.84 | –
GACAAAAUGGUAGGAUAUGCUUGGUCUUGAUCAGCAGAAGGACCACAUGAGGAUCACCCAUGUGCAGUGAUUCUGGGAGCUCGC | 55.2 | 93.3 | –
AAUAGAGAGCAGAAGGCCCUAGUUAUCGGCAUGGGAGGAUAUGCACCAGAUAAUAACAUGAGGAUCACCCAUGUUGAAUAAGAA | – | – | apparent Kd [1]: 19.4 nM; apparent Kd [2]: 6.46 nM
CGUCUGUGAGGAUAUGGUCGAGGUUGGUGAAUUACUUACAUCCAGAAGGCACAUGAGGAUCACCCAUGUACAUC | 10.5 | 13.8 | –
UGGCUUGAAGGAUAUACAUGAGGAUCACCCAUGUAUCGCUAAAAGAGAAAUCCAUAAUGUAGAAGGUCAUCCCA | 8.91 | 12 | –
ACUUCAGAUACAGGAUAUAGCGUAACAUGAGGAUCACCCAUGUCUUGAUGCCUCUGUCGCGACGACUAGAAGGGUAAGCUUUGA | 91.6 | 86.7 | –
UAUAAGGAAGGAUAUAGGCUGCAAAACAUGAGGAUCACCCAUGUGAACCGACGACGCCAACUAGAAGGUCCCUAUG | 13.5 | 12.9 | –
CUCUUGGCCGCAGUACGUUUAUAGACCUAUCGAGGACCGGUACGGCCGCCACUCGGUUAGUCACAUGAGGAUCACCCAUGUGUCC | – | – | apparent Kd [7]: 17.7 nM; apparent Kd [8]: 29.9 nM
AAUACACAUGAGGAUCACCCAUGUAAGGAUAUCAAGCAUCAAACAUUAGAGUGAGGAGUGAGAAGGUACAUCAC | 20.1 | 16.3 | –
UGUGGGUCCGAAGAUACCAGCCAGCACAGCAUGUGUUUAAACAUGAGGAUCACCCAUGUCGGCCCUUGGCAGCUUGGUUUGGACG | – | – | apparent Kd [5]: 15.5 nM; apparent Kd [6]: 12.1 nM
CGUAAACAUGAGGAUCACCCAUGUGAUGAUACCAGCACGAUUAACUGCCCUUGGCAGCAUGUAUUGUACGACUUAUUGCCCAUCG | – | – | apparent Kd (designed as: ON switch for theophylline, no ligand): 14.8 nM; apparent Kd (ligand present: theophylline, designed as: ON switch for theophylline): 16.8 nM
UUUACACACUCAGGAUAUGAAUUCAAUUUAUCGGGCCGCUAACAUGAGGAUCACCCAUGUAACAUUCAGAAGGGAGAAGAGCCA | 17.5 | 13.7 | –
